Source: PubChem
M18AAP inhibitor: blocks P. falciparum M18 aspartyl aminopeptidase. recombinant PfM18AAP, H-Glu-NHMec fluorogenic cleavage. inhibition, % at 7.35 µM. actives 1.2% (n = 290,000);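 active = inhibition above the campaign mean inhibition over all tested compounds plus 3 SD, cut at about 28% in these data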;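 note: 0% = plate median of test compound wells and 100% = 2 mM ZnCl2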
PfGluPho inh: PfG6PD (Plasmodium falciparum) enzyme inhibition | PfGluPho enzyme, NADPH resazurin-diaphorase fluorescence | inhibition, % at 20 µM | actives 0.78% (n = 350,000) | AID 504690;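 active = inhibition reaching at least a set limit at 20 µM in the primary screen, cut at about 59% in these data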;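 note: 0% = DMSO wells with substrate and 100% = DMSO wells lacking glucose-6-phosphate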
Neddylation inh: inhibitors of human cullin neddylation. TR-FRET cullin neddylation, biochemical. inhibition, % at 25 µM. AID 651699. P61081+Q13564. actives 0.58% (n = 360,000); in the data active = inhibition above about 36%
Target sequence (P61081 whole entry, looked up): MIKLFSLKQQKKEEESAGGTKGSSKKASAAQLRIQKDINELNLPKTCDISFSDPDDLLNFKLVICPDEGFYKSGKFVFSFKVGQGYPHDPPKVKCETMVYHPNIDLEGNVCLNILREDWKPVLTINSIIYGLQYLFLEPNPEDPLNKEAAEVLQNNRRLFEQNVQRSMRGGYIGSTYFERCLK
Target sequence (Q13564 whole entry, looked up): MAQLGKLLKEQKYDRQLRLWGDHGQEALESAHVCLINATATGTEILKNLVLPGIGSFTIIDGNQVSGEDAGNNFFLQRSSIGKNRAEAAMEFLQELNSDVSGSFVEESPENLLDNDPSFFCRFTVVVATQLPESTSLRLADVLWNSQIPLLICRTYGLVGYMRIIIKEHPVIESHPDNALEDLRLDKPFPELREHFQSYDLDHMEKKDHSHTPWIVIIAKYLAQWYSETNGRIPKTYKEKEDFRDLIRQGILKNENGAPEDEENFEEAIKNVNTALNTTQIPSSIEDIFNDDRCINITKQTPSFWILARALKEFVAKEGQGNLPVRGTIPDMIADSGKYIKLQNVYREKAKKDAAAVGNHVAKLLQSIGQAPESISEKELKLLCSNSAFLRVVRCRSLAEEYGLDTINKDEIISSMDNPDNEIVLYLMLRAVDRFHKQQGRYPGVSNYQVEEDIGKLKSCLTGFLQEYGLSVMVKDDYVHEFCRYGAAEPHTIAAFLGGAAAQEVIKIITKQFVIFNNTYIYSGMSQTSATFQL
HKDC1 inh: HKDC1 (human) hexokinase inhibition. AID 493160. Q2TB90. recombinant HKDC1, G6PDH/diaphorase resazurin coupled fluorescence. actives 0.16% (n = 340,000). inhibition, % at 20 µM;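 active = inhibition above about 35% when tested at 20 µM, limit read from the data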;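 note: plate controls were DMSO wells with enzyme for no effect and DMSO wells lacking enzyme for full effect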
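System: Recombinant HKDC1 hexokinase | Amount: HKDC1 at 5 µg/mL | Reagent: Glucose with 1 mM ATP | Doses: Single 20 µM dose | Incubation: Reaction time 90 min, room temperature, protected from light | Signal: Coupled resazurin fluorescence, excitation 525 nm, emission 613 nm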
PfG6PD confirm: PfG6PD inhibition, single-dose confirmed; shares compounds with PfGluPho inh; recombinant PfGluPho, NADPH-diaphorase-resazurin fluorescence; inhibition, % at 20 µM; actives 34% (n = 2,400);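 active = inhibition of at least 50% at 20 µM in any single replicate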;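 note: 0% = DMSO with substrate and 100% = DMSO lacking glucose-6-phosphate substrate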
Diaph ctr 10uM: counter-screen for P. falciparum G6PD inhibitors: diaphorase inhibitors, oxidizers | shares compounds with PfGluPho inh | diaphorase-coupled resazurin reduction, fluorescence, NADPH 10 uM | inhibition, % at 20 µM | actives 39% (n = 820);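 active = average inhibition reaching 50% or more with the compound at 20 µM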;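 note: resorufin red fluorescence formed as diaphorase reduces resazurin using NADPH; 0% = DMSO with enzyme and 100% = DMSO without enzyme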
Diaphorase 30uM: inhibits diaphorase or oxidizes, flagging false PfG6PD hits | shares compounds with PfGluPho inh | Diaphorase/resazurin coupled assay, resorufin fluorescence, 30 uM NADPH | inhibition, % at 20 µM | actives 29% (n = 820);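 active = inhibition averaging 50% or more, tested at 20 µM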;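 note: 0% = DMSO with enzyme and 100% = DMSO wells lacking diaphorase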
* = called active by the depositor; . = no result given. Most compounds without a hit are left out; they make up all but 2.2% or so of the library.

SMILES	M18AAP inhibitor	PfGluPho inh	Neddylation inh	HKDC1 inh	PfG6PD confirm	others
O=C1c2ccccc2-c2onc3c(N4CCN(CCO)CC4)cc(N4CCN(C(=O)c5ccco5)CC4)c1c23	22	75*	-20	24	35
CCOC(=O)[C@H]1[C@H]2COc3ccc(Cl)cc3[C@@H]2N2C(=O)[C@@H](CO)NC(=O)[C@@]12C	.	-21	-19	-5	.
Cc1nc2scc(C)n2c(=O)c1S(=O)(=O)NCc1ccc(F)cc1	-10	-14	-29	-4	.
O=C(CNc1cccc2ccccc12)N/N=C/c1ccccn1	-3	60*	-4	18	20
COc1ccccc1N(CC(=O)NCCSc1ccccn1)S(=O)(=O)c1ccccc1	2	11	-5	-1	.
Cc1ccc(Cc2c(-c3ccc(C)cc3)nc3ccc(Cl)cn23)cc1	.	77*	-23	.	-10
Cc1occc1C(=O)NNS(=O)(=O)c1ccc(Cl)cc1	8	3	-10	-1	.
O=C(NCc1ccccc1F)C1CCCN1C(=O)Nc1ccccc1 (stereo not given)	-6	-3	1	0	.
COc1ccc(Br)cc1C1CC(=O)N2CN(C)CSC2=C1C#N (stereo not given)	26	65*	0	16	25
COc1ccc(NC(=O)CSCC(=O)Nc2ccc(C)c(S(=O)(=O)N3CCCCCC3)c2)cc1	.	2	4	5	.
CC1=C(n2nnc([N+](=O)[O-])n2)C(c2cccnc2)C(C#N)=C(N)O1 (stereo not given)	0	84*	-23	21	79*	Diaph ctr 10uM=48;Diaphorase 30uM=49
O=[N+]([O-])c1ccccc1C1Nc2cccc3cccc(c23)N1	-9	67*	-7	30	8
N#CC(C#N)=C1C=CC=CN1/C(=C\c1ccccc1Cl)C(=O)c1ccccc1	3	78*	.	7	57*	Diaph ctr 10uM=-5;Diaphorase 30uM=-2
Cc1ccc(-c2c(C(=O)N/N=C/c3ccc(C)o3)nnn2-c2nonc2N)cc1	4	79*	4	1	60*	Diaph ctr 10uM=63*;Diaphorase 30uM=47
CCCCn1nnnc1C1(C)CCC(=O)N1c1ccc(N2CCOCC2)cc1 (stereo not given)	.	.	-5	.	.
Cc1c(Cc2ccccc2)c(=O)oc2cc(OC(C)C(=O)NCC3CCC(C(=O)O)CC3)c(Cl)cc12 (stereo not given)	3	12	27	6	.
[O-]/[N+](=C\c1ccccc1)c1ccc(Br)cc1	.	84*	1	-1	91*	Diaph ctr 10uM=72*;Diaphorase 30uM=38
COc1cc(C(=S)N2CCN(c3cccc(Cl)c3)CC2)ccc1O	23	48	10	2	20
CCOC(=O)C1=CCC2C(=O)N(CC)C(=O)C12 (stereo not given)	.	.	1	.	.
COc1ccc(-c2cn3ccccc3n2)cc1	0	30	.	-2	.
O=C(CBr)c1ccc([N+](=O)[O-])c(CS(=O)(=O)c2ccc(Cl)cc2)c1	6	80*	-20	2	74*	Diaph ctr 10uM=30;Diaphorase 30uM=16
Oc1ccccc1-c1csc(-c2ccccc2)n1	-8	12	-19	0	.
CC(=O)c1cccc(NC(=O)c2ccc(N(C)S(=O)(=O)c3ccc(C)cc3)cc2)c1	7	63*	8	3	12
CC(=O)c1ccc(OCC(=O)OCC(=O)N(CC(C)C)c2c(N)n(Cc3ccccc3)c(=O)[nH]c2=O)cc1	.	-13	3	2	.
CCOc1ccccc1-n1c(C)cc(C=O)c1C	4	40	-12	-5	.
SMILES	M18AAP inhibitor	PfGluPho inh	Neddylation inh	HKDC1 inh	PfG6PD confirm	others
Cc1sc(NC(=O)C2CCCCC2C(=O)O)c(C(N)=O)c1-c1ccccc1 (stereo not given)	5	-4	-6	0	.
Cc1ccc(NC(=O)N2CCCC2C(=O)Nc2nnc(C(C)C)s2)cc1 (stereo not given)	-1	10	3	1	.
Cc1cccc(NC(=O)c2ccc(N3CCOCC3)c([N+](=O)[O-])c2)n1	-8	70*	-25	2	19
O=C(COc1ccccc1F)OCC(=O)c1ccc([N+](=O)[O-])cc1	.	88*	-41	-5	52*	Diaph ctr 10uM=19;Diaphorase 30uM=-1
Cc1ccc(C)c(N=Cc2cc3c(cc2[N+](=O)[O-])OCO3)c1	17	12	21	21	.
COc1cc(C=O)ccc1O	.	.	-3	.	.
O=C(Nc1ccccc1C(=O)NCCc1ccccc1)c1cnccn1	-3	-1	3	-3	.
Cc1ccc(C(=O)COC(=O)c2c(C)cc(=O)oc2C)cc1[N+](=O)[O-]	-5	67*	-33	9	-13
CCN(CC)c1ccc(NC(=O)c2ccccn2)cc1S(=O)(=O)Nc1ccccc1OC	.	60*	4	-8	18
O=C(Nc1sc2c(c1C(=O)O)CCC2)c1cccc(Cl)c1	-2	62*	26	5	35
NC(=S)NN=Cc1c[nH]c2nccnc12	.	76*	-17	.	17
CCOC(=O)c1c(N)sc(C(=O)Nc2ccccc2)c1C	-8	50	-70	0	.
CS(=O)(=O)Oc1ccc(Br)c2cccnc12	-7	15	-19	-4	.
CC(OC(=O)CSc1ccc([N+](=O)[O-])cc1)C(=O)NCc1ccccc1 (stereo not given)	.	66*	-29	5	-24
CCOC(=O)c1cc(NC(=O)c2cccs2)ccc1N1CCOCC1	3	6	1	-3	.
CCC(C)(C)n1nnnc1C(c1ccc2ncccc2c1)N1CCN(c2ccc(O)cc2)CC1 (stereo not given)	31*	46	-1	8	35
CCOC(=O)c1nc(NCc2ccccc2)sc1C	25	68*	13	-8	26
CCOc1ccccc1-n1c(=S)sc2c(=O)n(-c3ccccc3)c(=S)[nH]c21	5	73*	-15	-1	-5
CCCCOC(=O)C1=C(C)Nc2ncnn2C1c1ccc(OCC)c(OC)c1 (stereo not given)	-2	62*	5	-5	29
N#Cc1ccccc1S(=O)(=O)N1CCN(C(=O)[C@H](Cc2ccccc2)NC(=O)c2ccco2)CC1	.	0	-12	-8	.
O=C(CSC(=O)c1ccccc1)Nc1ccccc1F	.	63*	-7	-10	13
Cc1cc(C)nc(SCC(=O)OCC(=O)Nc2ccccc2)n1	-4	-1	0	-6	.
O=C(CCNC(=O)C1CCN(S(=O)(=O)c2ccccc2)CC1)NCCc1cccc(F)c1	-10	15	-4	-6	.
CC(=O)Nc1cc2c(cc1[N+](=O)[O-])-c1ccccc1C2O (stereo not given)	.	81*	-27	8	83*	Diaph ctr 10uM=34;Diaphorase 30uM=6
Cc1ccsc1/C=N/NC(=O)CSCc1ccc(Cl)cc1	0	114*	-14	-3	65*	Diaph ctr 10uM=78*;Diaphorase 30uM=58*
CN(CC(=O)Nc1ccccc1Cl)C(=O)COC(=O)/C=C/c1cccc(C(F)(F)F)c1	.	79*	-23	-1	29
COc1cccc(N2[C@@H](CC(=O)O)c3cc(C(F)(F)F)ccc3S2(=O)=O)c1	.	72*	-3	2	26
